Reference: article PMC6882486 (Journal of Enzyme Inhibition and Medicinal Chemistry, 2019)

Legend:
[1] = target: CDK2 (Homo sapiens, UniProt P24941); assay: ADP-Glo Kinase Assay, cell-free detection of CDK2 activity; format: biochemical
[2] = test system: HCT116; assay: MTT anti-tumour cell proliferation in vitro, HCT116; format: cell-based; settings: Homo sapiens, HCT-116, 36 h, read-out: Cells IC50 (μM) HCT116
Outline: (§1)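 Cells grown in RPMI1640 with 10% foetal bovine serum at 37 °C, 5% CO2. Seeded at 5000/well in triplicate and allowed 6 h to adhere. Treated with a concentration series of test compound for 36 h. Reference CDK inhibitor at the same concentrations served as positive control, and DMSO as negative control. Stained with 5% MTT; absorbance read at 570 nm.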

[3] = test system: A549; assay: MTT anti-tumour cell proliferation in vitro, A549; format: cell-based; settings: Homo sapiens, A549, 36 h, read-out: Cells IC50 (μM) A549
Outline: as §1

IC50 [1]: 52.7 ± 3.1 nM
IC50 [2]: 1.1 ± 0.3 µM
IC50 [3]: 3.7 ± 0.4 µM
Compound: CNC(=O)c1nn(C)c2c1C(C)(C)Cc1cnc(Nc3ccc(N4CCN(C)CC4)cc3)nc1-2 [Milciclib]
